Laboratory results reported in ChEMBL document CHEMBL1250555, “Anti-AIDS agents 84. Synthesis and anti-human immunodeficiency virus (HIV) activity of 2'-monomethyl-4-methyl- and 1'-thia-4-methyl-(3'R,4'R)-3',4'-di-O-(S)-camphanoyl-(+)-cis-khellactone (DCK) analogs” (Bioorg Med Chem, 2010).

How the values were obtained:
[1] = Therapeutic index, ratio of IC50 for human H9 cells to EC50 for HIV1 3B; assay type: cell-based; conditions: read-out: TI
How it was run: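 Mock-infected H9 cells were run in parallel under the same conditions, and toxicity was measured by XTT. IC50 is the concentration toxic to 50% of the cells. TI = IC50/EC50, where EC50 is 50% suppression of HIV-1 IIIB replication measured by day-6 p24 antigen capture.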

[2] = target: Human immunodeficiency virus type 1 reverse transcriptase (Human immunodeficiency virus 1, UniProt Q72547); assay: Inhibition of HIV1 DH012 reverse transcriptase by roche colorimetric assay
How it was run: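 HIV-1 DH012 RT activity was measured across a range of test-compound concentrations using a colorimetric RT kit run per the manufacturer's protocol; IC50 taken as the inhibitory concentration.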

[3] = test system: Human immunodeficiency virus 1; assay: Antiviral activity against HIV1 IIIB infected in human H9 cells after 6 days by p24 antigen capture assay; conditions: Human immunodeficiency virus 1, H9, 144 h
[4] = test system: Human immunodeficiency virus 1; assay: Antiviral activity against HIV1 3B infected in human H9 cells assessed as inhibition of viral replication at up to 100 ug/mL after 6 hrs by p24 antigen based assay; assay type: functional, organism-based; conditions: in the assay text read “after 6 days” for “after 6 hrs”
How it was run: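 H9 human T cells (3 × 10^5 cells/mL) infected with HIV-1 IIIB at 125 TCID50. Compounds dissolved in DMSO and screened at final 100, 20, 4 and 0.8 μg/mL, with further dilutions for actives. Medium was replaced on days 1 and 4 post-infection. On day 6 the supernatant p24 antigen was measured by capture assay. EC50 is the concentration suppressing replication by 50%.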

EC50 [4] | Structure (SMILES) | selectivity ratio [1] | IC50 [2] | EC50 [3]
 | Cc1cc(=O)oc2c3c(ccc12)OC(C)(C)[C@H](OC(=O)[C@]12CC[C@](C)(C(=O)O1)C2(C)C)[C@@H]3OC(=O)[C@]12CC[C@](C)(C(=O)O1)C2(C)C | 301 | 10400 nM | 126 nM
 | Cc1cc(=O)oc2c3c(ccc12)[S+]([O-])[C@H](C)[C@H](OC(=O)[C@]12CC[C@](C)(C(=O)O1)C2(C)C)[C@@H]3OC(=O)[C@]12CC[C@](C)(C(=O)O1)C2(C)C (some centres undefined) | 1.57 |  | 24400 nM
Not Active | Cc1cc(=O)oc2c3c(ccc12)S[C@H](C)[C@@H](OC(=O)[C@]12CC[C@](C)(C(=O)O1)C2(C)C)[C@H]3OC(=O)[C@]12CC[C@](C)(C(=O)O1)C2(C)C |  |  | 
 | Cc1cc(=O)oc2c3c(ccc12)S[C@H](C)[C@H](OC(=O)[C@]12CC[C@](C)(C(=O)O1)C2(C)C)[C@@H]3OC(=O)[C@]12CC[C@](C)(C(=O)O1)C2(C)C | 31.1 |  | 1260 nM
 | Cc1cc(=O)oc2c3c(ccc12)S(=O)(=O)[C@@H](C)C(OC(=O)C12CCC(C)(C(=O)O1)C2(C)C)C3OC(=O)C12CCC(C)(C(=O)O1)C2(C)C (some centres undefined) | 11.1 |  | 3370 nM
 | Cc1cc(=O)oc2c3c(ccc12)O[C@@H](C)[C@H](OC(=O)[C@]12CC[C@](C)(C(=O)O1)C2(C)C)[C@@H]3OC(=O)[C@]12CC[C@](C)(C(=O)O1)C2(C)C | > 706 | 6700 nM | < 40 nM
 | Cc1cn([C@H]2C[C@H](N=[N+]=[N-])[C@@H](CO)O2)c(=O)[nH]c1=O [ZIDOVUDINE] |  |  | 10 nM
Not Active | Cc1cc(=O)oc2c3c(ccc12)[S+]([O-])[C@@H](C)C(OC(=O)C12CCC(C)(C(=O)O1)C2(C)C)C3OC(=O)C12CCC(C)(C(=O)O1)C2(C)C (some centres undefined) |  |  | 
 | Cc1cc(=O)oc2c3c(ccc12)OC[C@H](OC(=O)[C@]12CC[C@](C)(C(=O)O1)C2(C)C)[C@@H]3OC(=O)[C@]12CC[C@](C)(C(=O)O1)C2(C)C | 2.54 |  | 16200 nM
Not Active | Cc1cc(=O)oc2c3c(ccc12)O[C@H](C)[C@H](OC(=O)[C@]12CC[C@](C)(C(=O)O1)C2(C)C)[C@@H]3OC(=O)[C@]12CC[C@](C)(C(=O)O1)C2(C)C |  |  | 
 | Cc1cc(=O)oc2c3c(ccc12)SC[C@H](OC(=O)[C@]12CC[C@](C)(C(=O)O1)C2(C)C)[C@@H]3OC(=O)[C@]12CC[C@](C)(C(=O)O1)C2(C)C | 40.6 |  | 990 nM
 | Cc1cc(=O)oc2c3c(ccc12)S[C@@H](C)[C@@H](OC(=O)[C@]12CC[C@](C)(C(=O)O1)C2(C)C)[C@H]3OC(=O)[C@]12CC[C@](C)(C(=O)O1)C2(C)C | > 1000 |  | < 39 nM
 | Cc1cc(=O)oc2c3c(ccc12)O[C@H](C)[C@@H](OC(=O)[C@]12CC[C@](C)(C(=O)O1)C2(C)C)[C@H]3OC(=O)[C@]12CC[C@](C)(C(=O)O1)C2(C)C | 17.8 |  | 2260 nM
